Series [1] concerns the target T1, TAK1 (Homo sapiens, UniProt O43318).
T1 sequence (O43318 1-303 limits assumed): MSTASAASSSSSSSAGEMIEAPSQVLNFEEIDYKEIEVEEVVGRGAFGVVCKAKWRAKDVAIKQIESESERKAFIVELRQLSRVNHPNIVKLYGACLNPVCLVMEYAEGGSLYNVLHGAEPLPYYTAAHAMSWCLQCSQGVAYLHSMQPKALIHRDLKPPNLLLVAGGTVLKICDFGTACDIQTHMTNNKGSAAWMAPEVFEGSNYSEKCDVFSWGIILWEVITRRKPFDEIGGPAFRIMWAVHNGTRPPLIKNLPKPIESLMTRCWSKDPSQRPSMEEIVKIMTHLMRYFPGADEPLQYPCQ
Nature of the series: Potency of takinib analogues against TAK1. It is filed as biochemical.

The target in series [2] is T2, TAK1 (Homo sapiens, UniProt O43318).
T2 sequence (O43318 with tags, fused parts or gaps limits assumed): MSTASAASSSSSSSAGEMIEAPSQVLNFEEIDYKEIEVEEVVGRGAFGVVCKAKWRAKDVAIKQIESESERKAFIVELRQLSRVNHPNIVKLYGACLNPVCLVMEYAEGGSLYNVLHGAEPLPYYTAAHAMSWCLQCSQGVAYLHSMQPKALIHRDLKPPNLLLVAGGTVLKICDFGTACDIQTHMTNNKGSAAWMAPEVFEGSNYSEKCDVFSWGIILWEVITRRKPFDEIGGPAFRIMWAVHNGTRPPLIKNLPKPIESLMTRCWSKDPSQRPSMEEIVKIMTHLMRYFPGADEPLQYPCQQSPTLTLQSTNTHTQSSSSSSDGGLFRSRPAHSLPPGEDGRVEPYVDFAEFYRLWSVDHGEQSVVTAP
The series is described as follows: MRC Dundee kinase panel screen at 10 μM. The format is biochemical.

For the next series, the target named is IRAK1 (Homo sapiens, UniProt P51617). The series is described as follows: MRC Dundee kinase panel screen at 10 μM. The format is biochemical.
Series [3] concerns the target T3, MAP4K5 (Homo sapiens, UniProt Q9Y4K4). The series is described as follows: MRC Dundee kinase panel screen at 10 μM. It is filed as biochemical.
A further series deals with T4, ULK2 (Homo sapiens, UniProt Q8IYT8).
T4 sequence (Q8IYT8 1-1036): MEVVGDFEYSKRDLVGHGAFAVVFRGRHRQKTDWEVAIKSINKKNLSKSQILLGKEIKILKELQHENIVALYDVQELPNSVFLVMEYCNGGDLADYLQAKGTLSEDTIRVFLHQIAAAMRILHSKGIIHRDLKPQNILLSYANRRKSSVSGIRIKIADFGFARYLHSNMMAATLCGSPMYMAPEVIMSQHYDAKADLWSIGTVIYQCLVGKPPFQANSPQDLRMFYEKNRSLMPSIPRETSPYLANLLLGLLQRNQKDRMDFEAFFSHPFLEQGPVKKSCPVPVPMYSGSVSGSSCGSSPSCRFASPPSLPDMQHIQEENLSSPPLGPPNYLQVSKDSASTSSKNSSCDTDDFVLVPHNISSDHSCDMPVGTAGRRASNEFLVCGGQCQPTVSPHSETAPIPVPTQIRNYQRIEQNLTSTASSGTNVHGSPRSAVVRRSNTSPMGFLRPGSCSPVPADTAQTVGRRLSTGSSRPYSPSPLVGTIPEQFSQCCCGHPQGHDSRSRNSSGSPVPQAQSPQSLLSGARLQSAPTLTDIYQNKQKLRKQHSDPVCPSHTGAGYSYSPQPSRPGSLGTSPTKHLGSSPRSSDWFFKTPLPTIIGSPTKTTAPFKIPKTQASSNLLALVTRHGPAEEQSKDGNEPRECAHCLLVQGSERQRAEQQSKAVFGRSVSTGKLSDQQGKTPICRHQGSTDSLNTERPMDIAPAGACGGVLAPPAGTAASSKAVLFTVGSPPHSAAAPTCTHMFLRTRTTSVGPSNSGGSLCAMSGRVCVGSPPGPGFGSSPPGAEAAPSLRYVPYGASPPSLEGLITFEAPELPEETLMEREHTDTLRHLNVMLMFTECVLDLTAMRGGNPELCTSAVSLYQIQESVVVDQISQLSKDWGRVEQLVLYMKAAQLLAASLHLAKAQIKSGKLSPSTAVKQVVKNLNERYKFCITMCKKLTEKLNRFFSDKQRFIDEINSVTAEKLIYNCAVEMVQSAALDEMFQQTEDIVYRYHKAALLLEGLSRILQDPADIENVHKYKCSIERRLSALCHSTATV
Nature of the series: MRC Dundee kinase panel screen at 10 μM. It is filed as biochemical.

In series [4] the target is T2, TAK1. Nature of the series: Dose–response of top 10 kinase hits. It is filed as biochemical. Particulars: read-out: IC50 TAK1, n = 2.
Series [5] deals with T3, MAP4K5. The series is described as follows: Dose–response of top 10 kinase hits. Particulars: read-out: IC50 MAP4K5, n = 2. The format is biochemical.
Another series concerns the target CAMKKβ−1 (Homo sapiens, UniProt Q96RR4). Nature of the series: Dose–response of top 10 kinase hits. It is filed as biochemical. Conditions: read-out: IC50 CAMKKβ−1, n = 2.
Another series addresses MLK1 (Homo sapiens, UniProt P80192). The series is described as follows: Dose–response of top 10 kinase hits. Conditions: read-out: IC50 MLK1, n = 2. The format is biochemical.
Series [6] has as its system TNF expression in THP-1 cells. The series is described as follows: Cytokine dose–response curves in THP-1 cells. The format is cell-based, human. Particulars: read-out: IC50 TNF expression; LPS-stimulated THP-1, 24 h. The procedure, abridged: (§1)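 THP-1 cells differentiated with PMA (100 nM) for up to 72 h, then rested 24 h in PMA-free RPMI. Pretreated with test compound (3.2 nM–32 μM) or DMSO vehicle, then stimulated with LPS (10 ng/mL). After 24 h, TNF, IL-6 and IL-1β in supernatant measured by Luminex and expressed as percent of vehicle control; n = 3.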

For series [7], the system named is IL-1β expression in THP-1 cells. Nature of the series: Cytokine dose–response curves in THP-1 cells. The format is cell-based, human. Conditions: read-out: IC50 IL-1β expression; LPS-stimulated THP-1, 24 h. Put shortly:
as §1

A short description of series [8]: Bioavailability in adult CD-1 mice. The format is in vivo.
Setting [9] is: oral administration, normal mice.

T3 sequence (Q9Y4K4 whole entry): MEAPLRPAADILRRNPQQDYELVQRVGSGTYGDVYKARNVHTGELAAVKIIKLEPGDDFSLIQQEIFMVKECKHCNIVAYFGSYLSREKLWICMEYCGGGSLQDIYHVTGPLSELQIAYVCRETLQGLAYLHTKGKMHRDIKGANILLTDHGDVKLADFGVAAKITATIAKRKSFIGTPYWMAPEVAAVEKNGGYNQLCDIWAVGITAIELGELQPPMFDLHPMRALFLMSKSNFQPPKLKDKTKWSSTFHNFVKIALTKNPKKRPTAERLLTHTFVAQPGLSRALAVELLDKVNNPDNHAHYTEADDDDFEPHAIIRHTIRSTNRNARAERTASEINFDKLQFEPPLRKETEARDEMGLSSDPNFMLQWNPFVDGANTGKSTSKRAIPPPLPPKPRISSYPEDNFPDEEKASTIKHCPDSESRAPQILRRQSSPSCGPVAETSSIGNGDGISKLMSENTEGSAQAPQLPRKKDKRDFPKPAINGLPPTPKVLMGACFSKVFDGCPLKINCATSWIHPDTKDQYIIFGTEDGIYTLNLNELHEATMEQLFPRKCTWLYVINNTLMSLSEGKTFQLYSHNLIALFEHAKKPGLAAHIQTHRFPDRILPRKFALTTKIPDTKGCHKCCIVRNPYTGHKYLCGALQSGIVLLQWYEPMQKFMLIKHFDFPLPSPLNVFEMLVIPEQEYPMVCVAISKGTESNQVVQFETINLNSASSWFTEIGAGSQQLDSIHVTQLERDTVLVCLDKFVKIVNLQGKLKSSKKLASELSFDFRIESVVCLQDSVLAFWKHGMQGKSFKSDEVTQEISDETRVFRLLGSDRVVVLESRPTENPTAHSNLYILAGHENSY
Chain of IRAK1 (P51617 whole entry): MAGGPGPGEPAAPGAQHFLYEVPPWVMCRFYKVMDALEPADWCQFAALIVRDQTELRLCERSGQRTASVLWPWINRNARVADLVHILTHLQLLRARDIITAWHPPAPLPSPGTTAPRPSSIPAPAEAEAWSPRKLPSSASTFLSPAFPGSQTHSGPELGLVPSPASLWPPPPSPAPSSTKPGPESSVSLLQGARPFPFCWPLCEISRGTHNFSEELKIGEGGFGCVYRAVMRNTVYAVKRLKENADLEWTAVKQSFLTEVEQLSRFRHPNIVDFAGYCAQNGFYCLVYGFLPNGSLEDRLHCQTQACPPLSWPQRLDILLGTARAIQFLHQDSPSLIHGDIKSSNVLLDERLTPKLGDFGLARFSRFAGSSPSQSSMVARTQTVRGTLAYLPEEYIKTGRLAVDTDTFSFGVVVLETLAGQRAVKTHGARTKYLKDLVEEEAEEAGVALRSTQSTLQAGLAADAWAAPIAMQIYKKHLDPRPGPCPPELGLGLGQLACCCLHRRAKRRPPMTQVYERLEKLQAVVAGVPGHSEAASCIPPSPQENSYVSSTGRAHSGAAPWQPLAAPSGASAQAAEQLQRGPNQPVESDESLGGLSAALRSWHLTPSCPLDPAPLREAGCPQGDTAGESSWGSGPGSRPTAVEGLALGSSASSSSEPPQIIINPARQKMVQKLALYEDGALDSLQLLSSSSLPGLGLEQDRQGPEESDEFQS
Chain of MLK1 (P80192 whole entry): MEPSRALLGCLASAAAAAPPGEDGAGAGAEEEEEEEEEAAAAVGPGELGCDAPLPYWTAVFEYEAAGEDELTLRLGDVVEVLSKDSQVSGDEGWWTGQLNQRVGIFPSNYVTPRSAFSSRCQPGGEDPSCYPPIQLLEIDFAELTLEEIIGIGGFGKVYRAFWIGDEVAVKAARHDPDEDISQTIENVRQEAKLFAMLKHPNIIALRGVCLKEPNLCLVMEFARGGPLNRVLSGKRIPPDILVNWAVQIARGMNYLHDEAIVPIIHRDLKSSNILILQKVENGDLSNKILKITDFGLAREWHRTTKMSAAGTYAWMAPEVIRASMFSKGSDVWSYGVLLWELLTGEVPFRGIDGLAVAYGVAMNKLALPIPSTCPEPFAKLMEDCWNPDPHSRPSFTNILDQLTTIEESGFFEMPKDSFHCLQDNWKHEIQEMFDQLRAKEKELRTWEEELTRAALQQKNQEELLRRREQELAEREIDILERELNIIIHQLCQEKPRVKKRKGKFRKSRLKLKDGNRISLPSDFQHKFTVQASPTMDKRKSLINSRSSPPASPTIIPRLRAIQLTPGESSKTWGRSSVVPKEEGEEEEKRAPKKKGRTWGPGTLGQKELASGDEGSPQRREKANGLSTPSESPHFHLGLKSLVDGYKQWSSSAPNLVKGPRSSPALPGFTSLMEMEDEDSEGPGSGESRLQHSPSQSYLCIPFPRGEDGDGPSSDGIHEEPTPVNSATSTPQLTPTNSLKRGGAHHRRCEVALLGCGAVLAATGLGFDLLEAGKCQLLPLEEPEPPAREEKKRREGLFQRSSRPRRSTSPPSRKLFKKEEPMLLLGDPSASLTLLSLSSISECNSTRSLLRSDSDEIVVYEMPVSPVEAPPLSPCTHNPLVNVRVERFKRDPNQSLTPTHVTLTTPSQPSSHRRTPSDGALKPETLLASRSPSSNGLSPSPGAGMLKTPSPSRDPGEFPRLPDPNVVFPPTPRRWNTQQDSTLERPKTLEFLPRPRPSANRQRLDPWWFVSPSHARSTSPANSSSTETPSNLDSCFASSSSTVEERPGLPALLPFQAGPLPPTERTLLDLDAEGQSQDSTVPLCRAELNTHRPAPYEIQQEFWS
Chain of CAMKKβ−1 (Q96RR4 whole entry): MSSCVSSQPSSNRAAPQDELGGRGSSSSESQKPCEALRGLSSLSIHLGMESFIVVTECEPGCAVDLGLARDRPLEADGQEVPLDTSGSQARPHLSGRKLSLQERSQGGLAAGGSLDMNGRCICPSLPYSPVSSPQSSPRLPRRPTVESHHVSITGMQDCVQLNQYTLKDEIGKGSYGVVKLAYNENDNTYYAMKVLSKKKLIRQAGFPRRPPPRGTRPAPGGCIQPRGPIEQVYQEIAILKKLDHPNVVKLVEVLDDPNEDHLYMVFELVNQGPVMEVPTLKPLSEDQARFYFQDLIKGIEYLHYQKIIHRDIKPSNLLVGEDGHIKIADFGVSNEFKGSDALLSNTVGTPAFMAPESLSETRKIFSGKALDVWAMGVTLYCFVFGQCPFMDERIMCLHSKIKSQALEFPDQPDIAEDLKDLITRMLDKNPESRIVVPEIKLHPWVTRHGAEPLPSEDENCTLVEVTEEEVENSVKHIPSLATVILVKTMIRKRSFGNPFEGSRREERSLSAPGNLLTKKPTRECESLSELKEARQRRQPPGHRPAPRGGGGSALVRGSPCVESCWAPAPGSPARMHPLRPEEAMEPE

The term Ki denotes the dissociation constant of the complex between target and ligand, obtained from inhibition or displacement. High values mean weaker binding, low ones tighter binding. For orientation: IC50 means the concentration at which inhibition is half-maximal. As usually defined, the Cmax is the peak of the concentration-time curve. What is called Tmax is the time from dosing to the highest level. Usually half-life stands for the time in which the quantity being followed falls by half. Lower therefore signals fast loss. The bioavailability is dose-corrected exposure relative to a reference, in per cent. High values mean much systemic uptake, low ones little systemic uptake. Molecule `CCCn1c(NC(=O)c2cccc(C(N)=O)c2)nc2ccc(CN3CCCCC3)cc21` [HS-276] returned a Ki on TAK1 [1] (TAK1) of 2.5 nM. Also, the IC50 stood at 2.5 nM at TAK1 [1] (read-out: TAK1 IC50); 8 nM on TAK1 [4]; 124 nM at MAP4K5 [5]; 1280 nM at CAMKKβ−1; 5580 nM at MLK1; 138 nM in [6]. Further, the IC50 in series [7] is 234 nM. Moreover, the enzymatic activity on TAK1 [2], at IRAK1, at MAP4K5 [3] and at ULK2 was < 15% throughout. The AUC0-last worked out at 7960.0 ng·h/mL in series [8] (mouse, IV, 30 mg/kg) and 7812 ng·h/mL in [8] (mouse, PO, 30 mg/kg). Besides, the peak concentration (Cmax) is 11,162 ng/ml in series [8] (mouse, IV, 30 mg/kg) and 3682 ng/mL in series [8] (mouse, PO, 30 mg/kg). Also, the Tmax in series [8] (mouse, IV, 30 mg/kg) was 0.08 h; in series [8] (mouse, PO, 30 mg/kg), 1 h. The half-life in series [8] (mouse, IV, 30 mg/kg) is 1.24 h; in [8] (mouse, PO, 30 mg/kg), 1.41 h. Moreover, the “%F” value in series [8] (mouse, PO, 30 mg/kg) is 98.1%. Further, the bioavailability in series [8] (setting [9]) is recorded as > 95%. In series [8] (setting [9]), the plasma levels result was “μM plasma levels”.

(Values after article PMC9245008 (ACS chemical biology, 2022).)
